# Source: PubChem (several laboratories)
# S1P4 antagonist: blocks the human S1P4 receptor. O95977. S1P4-expressing cells, antagonist mode, reporter read-out. inhibition, % at 4.98 µM. 220,000 compounds, 0.26% hits; in the data active = inhibition above about 29%;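 note: 0% = wells stimulated with agonist and 100% = vehicle wells without agonist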
# Dynein transport: blocks dynein driven cargo transport along microtubules. 3617.4 mouse cells, GR-EGFP nuclear translocation imaging; test concentration mostly 20 µM; stimulated with dexamethasone, 1 µM; active compounds read low. z-score, hits read low. 220,000 compounds, 0.47% hits;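 active = plate z-score of nuclear minus cytoplasmic receptor signal below a set negative limit, without overly bright fluorescence or cell loss, cut at about -3.5 in these data, passing the limit was not always enough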;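 note: z-score of nuclear minus cytoplasmic ring GR-EGFP intensity difference per well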
#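 Schedule: 48 h induction, then 1 h compound, then 30 min agonist, 37 °C. Buffer or medium: tetracycline-free induction medium containing charcoal-stripped FBS. Reagent: 1.0 µM final dexamethasone stimulus. Evaluation: nuclear versus cytoplasmic GR-EGFP signal, averaged per well. Signal: high-content fluorescence imaging after fixation.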
# Hsp70 activator: Hsp70 transcriptional activation, primary screen | HeLa Hsp70 promoter luciferase reporter, luminescence; scaled: vehicle 0, proteasome-inhibitor control 100% | activation, % at 10 µM | 200,000 compounds, 0.04% hits;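 active = activation above the mean across all tested compounds plus 3 SD, cutoff set per campaign, cut at about 5.5% in these data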;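 note: 100% = MG132 at 30 µM as the positive control and 0% = DMSO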
# S1P3 antag: blocks the human S1P3 receptor; Q99500; CHO S1P3 NFAT-BLA reporter, FRET fluorescence, antagonist mode; inhibition, % at 4.98 µM; 170,000 compounds, 0.27% hits; AID 485;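 active = inhibition above the plate cutoff, the mean inhibition of test wells on that plate plus 3 SD, cut at about 28% in these data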;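 note: cells challenged with S1P at its EC80 of 0.8 µM; blue over green emission ratio from cleaved BLA substrate after 4 h stimulation; 0% = S1P-stimulated wells and 100% = unstimulated DMSO-only wells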
# Target sequence (Q99500 whole entry, looked up): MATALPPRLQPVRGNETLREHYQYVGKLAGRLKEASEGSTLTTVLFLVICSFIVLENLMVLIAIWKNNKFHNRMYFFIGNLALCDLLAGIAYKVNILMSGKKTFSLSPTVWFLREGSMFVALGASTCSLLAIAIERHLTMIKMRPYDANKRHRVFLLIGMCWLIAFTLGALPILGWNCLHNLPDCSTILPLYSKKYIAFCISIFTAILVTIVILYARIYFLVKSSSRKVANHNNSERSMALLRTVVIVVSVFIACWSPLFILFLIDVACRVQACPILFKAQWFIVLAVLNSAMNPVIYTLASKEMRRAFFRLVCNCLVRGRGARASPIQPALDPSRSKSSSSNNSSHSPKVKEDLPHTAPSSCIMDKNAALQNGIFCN
# S1P4 agonist: activates the human S1P4 receptor. 220,000 compounds, 0.35% hits. activation, % at 4.98 µM. O95977. S1P4-expressing cell line, agonist reporter assay; in the data active = activation above about 11%;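 note: 0% = DMSO vehicle and 100% = reference agonist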
# Mdm2 ligase inh: Mdm2 E3 ligase (human) inhibition. Q00987. cell-based MDM2 ubiquitination luciferase reporter, 2 h; 0 = plate control, 100 = twice control, blank-subtracted. signal enhancement, % at 5 µM. 210,000 compounds, 0.11% hits. AID 1230;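 active = signal enhancement of 30% or more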;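 note: luminescence tracks abundance of the self-degrading MDM2-luciferase fusion protein; higher signal means inhibition of MDM2 E3 ligase activity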
#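 Assay system: stable mammalian line carrying autodegrading MDM2–luciferase fusion reporter; amount: 2000 cells seeded into each well; buffer or medium: DMEM; benchmarks: plate control and blank wells; signal: luciferase luminescence; timing: 2 h compound exposure at 37 °C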
# Dynein inh conf: dynein cargo transport inhibition, confirmation. shares compounds with Dynein transport. 3617.4 GR-EGFP nuclear translocation imaging, dexamethasone-induced. calls only at 20 µM. 1,000 compounds, 69% hits;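 active = inhibition of receptor movement into the nucleus at or above a set limit in both runs, with normal cell brightness and cell count; inconclusive = limit reached in only one run, brightness and count normal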;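 note: dexamethasone at 1 µM final in well for 30 min; nuclear minus cytoplasmic GR-EGFP mean intensity difference in channel 2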
# S1P4 antag conf: human S1P4 antagonism, confirmation. shares compounds with S1P4 antagonist. S1P4-expressing cell line, antagonist mode, reporter read-out. inhibition, % at 4.98 µM. 520 compounds, 71% hits; in the data active = inhibition above about 30%
# S1P1 antagonist: blocks human S1P1, counter-screen for S1P4 antagonists. 520 compounds, 37% hits. shares compounds with S1P4 antagonist. inhibition, % at 4.98 µM. cell-based S1P1 antagonist counterscreen, inhibition; in the data active = inhibition above about 40%;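 note: receptor stimulated with S1P near its EC80; 0% = agonist stimulated wells and 100% = vehicle only wells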
# The depositor's hits bear a star; i = inactive; u = inconclusive; x = not tested or not shown; + = active, no number. Rows were chosen to be rich in hits. Some 1.3% of all compounds tested hit in one or more screens of this group.
SMILES,S1P4 antagonist,Dynein transport,Hsp70 activator,S1P3 antag,S1P4 agonist,Mdm2 ligase inh,Dynein inh conf,S1P4 antag conf,S1P1 antagonist
Cc1ccccc1CS(=O)(=O)c1nnc([C@H](CC(C)C)NC(=O)OC(C)(C)C)o1,86*,-3.7*,0,-7,-5,-9,+,113*,33
COc1ccc(-n2ncc(Cl)c(Cl)c2=O)cc1,95*,-6.8*,1,2,0,-8,+,118*,57*
O=c1c(Cl)c(Cl)cnn1Cc1ccc(F)cc1,60*,-4.9*,0,-1,-4,-93,+,105*,31
COc1ccccc1N1CCN(C(c2ccc(F)cc2)c2nnnn2C(C)C)CC1 (stereo not given),-5,1.4,0,-7,-3,-2,x,x,x
COC(CNC(=O)c1ccc2c3c(onc13)-c1ccccc1C2=O)OC,37*,-4.9*,x,-3,6,-9,+,114*,22
O=C(NCc1cccnc1)/C(=C/c1ccc(-c2cccc(Cl)c2)o1)S(=O)(=O)c1ccccc1,65*,-3.9*,0,x,0,-17,+,105*,72*
Cc1cc(NC(=O)CCCS(=O)(=O)c2nc(-c3cccs3)cc(C(F)(F)F)n2)no1,40*,-4.8*,0,-10,0,21,u,111*,45*
Cc1ccc(NC(=O)CN(C)C(=O)Cn2ncc(Cl)c(Cl)c2=O)cc1,82*,-6.3*,0,5,1,-11,+,106*,79*
CCN(CC(=O)Nc1ccc2c(c1)OCO2)Cc1nc2ccccc2c(=O)[nH]1,-24,0.97,0,-24,1,7,x,x,x
CC(C)C1N(C(N)=S)N=CC1(C)C (stereo not given),0,0.15,x,-14,2,-16,x,x,x
C=C1C(=O)C=C2CN(C(=O)c3ccccc3)[C@@](Cc3ccc(F)cc3)(C(=O)OC)[C@@H]12,60*,-5*,1,0,-1,x,+,119*,143*
Cc1ccccc1NNC(=O)C(=O)NNc1ccccc1C,-2,0.27,x,4,1,-9,x,x,x
O=[N+]([O-])c1ccc(-n2nnnc2-c2ccccc2)c([N+](=O)[O-])c1,35*,-6.6*,0,6,-3,-10,+,53*,31
CCn1c(Cl)c(C=O)s/c1=N\S(=O)(=O)c1ccccc1,88*,-7*,x,18,-3,-23,+,120*,119*
Cn1c(SCc2ccccc2)nnc1-c1c[nH]c2ccccc12,5,-0.46,0,x,-2,-2,x,x,x
O=C(N/N=C/c1ccncc1)c1cccc(S(=O)(=O)Nc2ccc(Cl)cc2)c1,0,3.1,x,-4,-1,x,x,x,x
O=C(O)c1ccc2c(c1)C(=O)N(c1nccs1)C2=O,-12,0.78,x,1,-2,-14,x,x,x
CCN1C(=O)CS/C1=N\S(=O)(=O)c1ccc(Cl)cc1,-8,0.39,0,-83,2,-3,x,x,x
COc1ccc(-c2cc(C(F)(F)F)nc(S(C)(=O)=O)n2)cc1,16,-5.3*,0,x,-1,-7,i,x,x
Cc1cc(C)[n+](C)n1CC(O)Cn1c2ccccc2c2ccccc21 (stereo not given),0,-0.23,0,-18,-1,-5,x,x,x
Cc1n[nH]c(C)c1N1C(=O)c2cccc3cc(Br)cc(c23)C1=O,2,0.073,-1,x,-2,-8,x,x,x
CCc1cc(=O)oc2c(CN3CCCC3)c(O)c(Cl)cc12,-12,0.85,0,x,3,-9,x,x,x
CC(=O)Oc1ccc2c(c1)O/C(=C\c1ccncc1)C2=O,23,-0.81,x,1,-1,-6,x,x,x
Cc1ccc(CCNC(=O)CN2C(=O)COc3ccccc32)cc1,-2,-0.44,0,12,-1,-17,x,x,x
CCOC(=O)C(=Cc1ccc(OCc2ccc([N+](=O)[O-])cc2)c(OC)c1)C(=O)OCC,5,-4.1*,0,x,-5,10,+,x,x
SMILES,S1P4 antagonist,Dynein transport,Hsp70 activator,S1P3 antag,S1P4 agonist,Mdm2 ligase inh,Dynein inh conf,S1P4 antag conf,S1P1 antagonist
CC(=O)OCCCNc1cc(Sc2nc3ccccc3s2)c2nonc2c1[N+](=O)[O-],-19,-3.4,0,x,0,-23,x,x,x
CC(C)(C)C(=O)Cn1ncc(Cl)c(Cl)c1=O,53*,-6.1*,0,-1,-1,-25,+,78*,24
O=C1CN(C(=O)Cn2ncc(Cl)c(Cl)c2=O)c2ccccc2N1,38*,-6.8*,0,4,-4,-11,+,117*,69*
COCCCNC(=O)CN1C(=O)c2ccccc2C1=O,-16,-0.86,0,12,-1,-10,x,x,x
CCCS(=O)(=O)c1nnnn1-c1cccc(OC)c1,38*,-5.5*,0,-17,-2,-8,+,111*,23
Cc1cc2c(cc1C)NC(CC(=O)NCc1ccccc1)C(=O)N2 (stereo not given),0,-3.7,1,-26,0,-30,i,x,x
Cc1ccc(-n2nnnc2C(Cl)c2nnnn2-c2ccc(C)cc2)cc1,47*,-4.2*,0,-8,4,-12,+,74*,22
O=C(COC(=O)c1cccc(C(F)(F)F)c1)NCc1ccc(Cl)cc1,13,-0.3,0,1,4,-13,x,x,x
O=C(Cn1ncc(Cl)c(Cl)c1=O)c1ccc(Cl)cc1,44*,-4*,0,x,-1,1,i,107*,63*
CN(C)CCN(Cc1ccco1)C(=O)c1cc2c(Cl)nc3ccccc3c2s1,-7,-0.24,0,-13,0,18,x,x,x
COc1ccc(CS(=O)(=O)/C(Cl)=C(/Cl)C(=O)Nc2ccc(OC)nc2)cc1,80*,-4.6,3,x,1,-9,+,119*,85*
Cc1ccccc1C1CCCN(Cc2nc(C3CC3)no2)C1 (stereo not given),-9,0.44,0,-9,1,1,x,x,x
O=C(c1ccccc1)c1ccccc1N1C(=O)C=CC1=O,38*,-4.4*,x,-9,-1,-5,+,104*,9
S=c1sc2c(Cl)ncnc2n1-c1ccccc1,32*,-4*,0,-9,-1,17,+,121*,86*
O=C1c2ccccc2-c2onc3ccc(NCc4ccco4)c1c23,-5,-6.6,0,x,0,-23,i,x,x
CCC(NC(=O)c1cccc(Cn2cc([N+](=O)[O-])cn2)c1)c1ccc(C(C)C)cc1 (stereo not given),-9,-0.67,0,x,-1,-14,x,x,x
